Common to all, as to type: cell-based
In experiment [1] the test system is Candida albicans MTCC 227. Briefly: Agar well diffusion, antifungal. To be noted: for zone of inhibition at 1000 µg/mL: Candida albicans, MTCC227, 18 h, read-out: Zone of inhibition Candida albicans. In a few lines:
(§1)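 Fungal strains kept like the bacteria (Mueller–Hinton media) but at 30 °C. Agar well diffusion per CLSI (2012): inoculum spread over the agar, 6–8 mm wells punched, and 20–100 μL test compound added per well. Plates incubated at 30 °C and zone of inhibition diameter read in mm.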
(In agar diffusion tests the substance spreads into inoculated agar from a disc or well.)

Experiment [2] deals with DU145 (human prostate cell line). Briefly: MTT cytotoxicity assay, DU145. To be noted: DU-145, 48 h, read-out: IC50 DU145. Put shortly:
(§2)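 ATCC cells grown in DMEM with 10% FBS, 2 mM L-glutamine and 100 μg/mL penicillin–streptomycin at 37 °C, 5% CO2. Medium refreshed, 10 μL of 12 mM MTT stock added, then 4 h in the dark at 37 °C. Formazan dissolved in DMSO and read at 570 nm against media-only blanks. Three independent experiments; IC50 by linear regression.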

Experiment [3] concerns Candida tropicalis MTCC 230. Briefly: Agar well diffusion, antifungal. As to conditions: 1 mg/mL, 18 hrs. In a few lines:
as §1

In experiment [4] the test system is HepG2 (Human hematoma cell line). The experiment can be described thus: MTT cytotoxicity assay, HEPG2. To be noted: HepG2, 48 h, read-out: IC50 HEPG2. In a few lines:
as §2
(In general: Formazan colour is commonly taken as a measure of viable cells.)

In experiment [5] the test system is SKBR-3 (human breast cancer cell line). The experiment can be described thus: MTT cytotoxicity assay, SKBR-3. To be noted: SK-BR-3, 48 h, read-out: IC50 SKBR-3. In a few lines: as §2
Experiment [6] deals with HEK-293 (human embryonic kidney cell line). Briefly: MTT cytotoxicity assay, HEK-293. As to conditions: HEK293, 48 h, read-out: IC50 HEK-293.
The test system of experiment [7] is Bacillus subtilis MTCC 121. Briefly: Agar well diffusion, antibacterial. To be noted: 1 mg/mL, 18 hrs. In a few lines:
(§3)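 Agar well diffusion per CLSI (2012). Bacteria grown on Mueller–Hinton agar and kept in Mueller–Hinton broth at 37 °C for 24 h. Inoculum spread evenly over the agar, 6–8 mm wells punched, and each well loaded with 20–100 μL test compound. Plates incubated at 37 °C and zones of inhibition measured in mm.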

Experiment [8] concerns Staphylococcus aureus MTCC 96. The experiment can be described thus: Agar well diffusion, antibacterial. To be noted: 1 mg/mL, 18 hrs. Put shortly:
as §3

Experiment [9] has as its system Escherichia coli MTCC 730. The experiment can be described thus: Agar well diffusion, antibacterial. As to conditions: 1 mg/mL, 18 hrs. In a few lines: as §3
Experiment [10] deals with Klebsiella pneumoniae MTCC 109. Briefly: Agar well diffusion, antibacterial. To be noted: 1 mg/mL, 18 hrs. In a few lines: as §3

In the case of `CCCCCCOc1ccccc1C(=O)/C=C/C=C/c1ccccc1` [Compound 5l, (2E,4E)-1-(2-(Hexyloxy)phenyl)-5-phenylpenta-2,4-dien-1-one], in [1] (1 mg/mL, 18 hrs), the “Zone of inhibition Candida albicans” value is “showed activity”. The zone of inhibition (in general, the size of the clear area around the sample on an inoculated plate) at 1000 µg/mL in [1] is 8 mm. Besides, the half-maximal inhibitory concentration (IC50) (in general, the point on the concentration scale where inhibition reaches its midpoint) in experiment [2] was 29 ± 2.1 µM; in experiment [4], 46.7 ± 2.2 µM; in [5] it was 23.5 ± 4.1 µM; in experiment [6] it was 98 ± 10.1 µM. The “Zone of inhibition Candida tropicalis” value in [3] is “showed activity”.

Consider `O=C/C=C/c1ccccc1` [Compound 1, (E)-3-phenylprop-2-enal, reference compound], for which the zone of inhibition at 1000 µg/mL in experiment [1] amounted to 11 mm. The 50% inhibitory concentration (IC50) in [2] is 22.4 ± 1.6 µM; in experiment [4] it was 21.8 ± 1 µM; in experiment [5], 13.9 ± 1.6 µM; in experiment [6], 20.6 ± 1 µM. Moreover, the “Zone of inhibition Bacillus subtilis” value in experiment [7] is given as 7–8 mm. The “Zone of inhibition Staphylococcus aureus” value in [8] is given as 7–8 mm. For the same compound, the “Zone of inhibition Escherichia coli” value in [9] is on record as 7–8 mm. Further, the “Zone of inhibition Klebsiella pneumoniae” value in experiment [10] is reported as 7–8 mm.

These data come from article PMC12394810 (RSC Advances, 2025).
